Assay outcomes as filed in PubChem.
Only some compounds are listed: those with a hit (about 1.2% of all), similar ones and a draw of the others.
FN deposition inh: fibronectin deposition inhibition; AH1F fibroblasts, Alexa488-fibronectin deposition fluorescence, overnight; AID 743247; actives 0.086% (n = 350,000); inhibition, % at 12.6 µM;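 active = mean inhibition across replicates of 30% or more, regardless of how many single replicates reach that level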;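 also: positive control wells lacked labelled fibronectin entirely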
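Test system: AH1F fibroblast monolayer depositing Alexa488-labelled fibronectin into matrix. Input: 10000 cells per well. Technique: fluorescence, ex 485 nm, em 525 nm. Buffer or medium: DMEM plus 2% serum, read in PBS. Timing: 1 h cell adhesion before compound, then overnight fibronectin incubation. Compound: single dose, pinned. Read-out basis: inhibition from reduced deposited-fibronectin fluorescence.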
AF4-AF9 inh: inhibitors of human MLL-AF4/AF9 interaction; actives 0.47% (n = 350,000); P42568; AID 651704; AlphaScreen, biotin-AF4 peptide binding to FLAG-AF9; inhibition, % at 10 µM;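 active = every replicate reaching a set inhibition limit, whatever the replicate mean, cut at about 25% in these data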;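 also: 0% = plate neutral control median and 100% = total signal loss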
NSD2 inh: NSD2 (human) methyltransferase inhibition; inhibition, % at 12.5 µM; actives 0.54% (n = 310,000); O96028; AID 743445; NSD2 peptide methylation, AlphaScreen, 120 min; in the data active = inhibition above about 50%
RAD54 inh: inhibitors of human RAD54 branch migration; Q92698; inhibition, % at 10.4 µM; actives 0.14% (n = 360,000); AID 602329; RAD54 Holliday junction branch migration, FAM/BHQ fluorescence;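 active = mean normalized replicate activity at least 40 and at least half of replicates scoring 40 or more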;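 also: 0% = median of neutral control wells and 100% = median of positive control wells; inhibitors cause a drop in the FAM fluorescence signal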
Glyco luc inh: blocks N-linked glycosylation in D54 reporter cells | D54 ERlucT glycosylation luciferase reporter, 24 h; percent of 100 nM tunicamycin response | reporter increase, % at 12.5 µM | actives 0.23% (n = 360,000) | AID 588692;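 active = mean luciferase reporter signal, scaled so untreated is 0 and the glycosylation-blocking control 100, at or above a set limit in every replicate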;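 also: luciferase carries N-glycosylation sites so blocking glycosylation raises the light; 0% = median of neutral control wells and 100% = median of 100 nM tunicamycin wells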
RAD52 anneal inh: blocks human RAD52 DNA annealing; P43351; recombinant RAD52 DNA annealing, FRET fluorescence; inhibition, % at 18.7 µM; actives 0.46% (n = 360,000); AID 651710;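 active = every replicate showing at least 50% inhibition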
Target sequence (P43351 whole entry, looked up): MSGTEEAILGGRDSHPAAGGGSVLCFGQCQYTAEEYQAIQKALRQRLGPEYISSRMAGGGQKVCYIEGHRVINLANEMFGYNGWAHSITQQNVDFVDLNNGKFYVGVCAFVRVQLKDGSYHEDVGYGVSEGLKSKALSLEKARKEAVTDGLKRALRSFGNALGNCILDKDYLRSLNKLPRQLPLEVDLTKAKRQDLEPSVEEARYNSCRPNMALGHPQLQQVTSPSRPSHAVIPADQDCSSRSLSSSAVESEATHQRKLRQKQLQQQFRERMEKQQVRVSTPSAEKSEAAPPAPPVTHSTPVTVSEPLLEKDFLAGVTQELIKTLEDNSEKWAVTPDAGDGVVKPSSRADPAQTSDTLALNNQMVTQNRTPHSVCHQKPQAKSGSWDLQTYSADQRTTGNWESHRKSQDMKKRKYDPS
AlphaScreen art: interferes with AlphaScreen signal, flagging NSD2 false positives; shares compounds with NSD2 inh; AlphaScreen artifact counterscreen, preloaded methylated H4 peptide; AC35, µM (highest dose often 10 µM), for inactives: at the top dose activity change, negative = signal loss; actives 9.4% (n = 1,500); call rule not given here
Numbers without * were called inactive; nt = no result shown.

SMILES	FN deposition inh	AF4-AF9 inh	NSD2 inh	RAD54 inh	Glyco luc inh	RAD52 anneal inh	AlphaScreen art
CCOC(=O)C1=C(C)OC2(O)c3ccccc3C(=O)C12O (centres undefined)	8	nt	107*	-6	2	15	1%
Nc1ccc2c(c1)C(=O)C(=O)c1ccccc1-2	nt	nt	112*	nt	-19	nt	-8%
CCOC(=O)c1cc(-c2cc(OC)c(OC)c(OC)c2)nc2c1c(=O)[nH]c(=O)n2Cc1ccccc1	2	-3	-1	nt	10	-9	nt
Cc1ccc(NC(=O)CCNC(=O)c2ccco2)cc1	3	nt	-3	nt	1	nt	nt
CCOC(=O)CC(NS(=O)(=O)c1ccc2[nH]cc(C(=O)O)c(=O)c2c1)c1ccc(OCC)c(OC)c1 (centres undefined)	3	-2	68*	-9	1	-9	-1%
COc1ccc(CNC(=O)c2nnn(Cc3ccc(OC)cc3)c2N)cc1	0	-4	nt	8	0	-13	nt
CCOc1ccc(-n2cnc3sc4c(c3c2=O)CCCC4)cc1	-12	-1	58*	-3	0	-10	0%
Cc1ccc(S(=O)(=O)N(C)C[C@H]2Oc3c(NC(=O)C4CCCCC4)cccc3C(=O)N([C@@H](C)CO)C[C@@H]2C)cc1	nt	2	nt	6	nt	14	nt
COc1cccc(C#Cc2cnc3c(c2)C(=O)N([C@H](C)CO)C[C@@H](C)[C@@H](CN(C)C(=O)C2CCOCC2)O3)c1	nt	-2	nt	6	nt	-4	nt
Nc1c2c(=O)[nH]c(O)cc2nn1-c1ccccc1	6	0	100*	-10	1	-3	-3%
CCN(CC)S(=O)(=O)c1ccc(-c2cn3cc(Cl)ccc3n2)cc1	-1	-2	77*	9	6	-6	2%
COc1ccc(C(=O)NCc2nnc(SCC(=O)Nc3cc(C)cc(C)c3)o2)cc1OC	12	nt	75*	3	0	nt	-3%
CC(=O)c1ccc(N(CC(=O)NCCc2ccccc2)C(=O)c2csnn2)cc1	4	0	70*	6	0	-3	-1%
CCCNC(=O)N1CC2(C1)CN(C(=O)CC)[C@H](CO)c1c2c2ccc(OC)cc2n1C	nt	2	nt	nt	nt	5	nt
O=C1OC(c2ccccc2)=C/C1=C/N1CCOCC1	nt	5	-3	-3	2	-35	nt
Cc1onc(-c2c(Cl)cccc2Cl)c1C(=O)ONC(=O)c1cc(C(F)(F)F)cc(C(F)(F)F)c1	-1	-2	59*	-7	0	3	0%
Cc1ccccc1CS(=O)(=O)CC(O)CN1CCCC1=O (centres undefined)	-2	-2	129*	-4	-1	-9	-3%
NC(=O)c1[nH]cnc1N=NN(CCO)Cc1ccccc1	-6	-1	69*	3	0	-5	-2%
CCOC(=O)c1ccc(CC(=O)c2ccc(O)c(O)c2O)o1	-16	-15	91*	nt	0	-12	-8%
Cc1noc(C)c1NC(=O)N(C)C[C@@H]1OCCCC[C@@H](C)Oc2ccc(NC(=O)Nc3ccccc3)cc2C(=O)N([C@H](C)CO)C[C@@H]1C	nt	nt	nt	-5	nt	nt	nt
CC(C)CNc1ncnc2c1sc1nc(N3CCOCC3)c3c(c12)CC(C)(C)OC3	nt	nt	nt	-2	1	nt	nt
S=C(Nc1cccnc1)Nc1cccc2cnccc12	-5	-3	108*	2	10	-10	2%
CC(=O)Nc1ccc(SCCC2CCCCN2C)cc1 (centres undefined)	2	-1	88*	5	1	-16	-6%
CC1CCCCC1NC(=O)COC(=O)c1ccc2c(=O)n3c(nc2c1)CCC3 (centres undefined)	-8	1	117*	3	0	-6	-1%
Nc1ncnc(NCc2ccccc2)c1[N+](=O)[O-]	nt	-7	53*	nt	-9	-18	-1%
SMILES	FN deposition inh	AF4-AF9 inh	NSD2 inh	RAD54 inh	Glyco luc inh	RAD52 anneal inh	AlphaScreen art
COC(=O)c1nn(C)c(=O)[nH]c1=O	10	-2	51*	-10	-1	5	1%
C[C@@H]1CCCCO[C@@H](CN(C)Cc2ccc3c(c2)OCO3)[C@@H](C)CN([C@@H](C)CO)C(=O)c2cc(NC(=O)Nc3ccc(C(F)(F)F)cc3)ccc2O1	2	3	nt	-2	nt	46	nt
Cc1ccccc1C1=C/C(=C(\SS/C(C(=O)c2ccc(OCC(=O)O)c(Cl)c2Cl)=C2\C=C(c3ccccc3C)SS2)C(=O)c2ccc(OCC(=O)O)c(Cl)c2Cl)SS1	-25	11	53*	nt	-5	8	5.2µM*
COc1ccc(C(=O)N[C@H](C(=O)NCc2ccc(C)cc2)C(C)C)cc1	-1	-7	75*	14	1	-16	-3%
O=C(CN1C(=O)/C(=C/c2ccco2)SC1=S)Nc1ccc(O)c(C(=O)O)c1	4	-4	116*	-13	0	-330	-13%
O=C(c1coc(=O)c(Br)c1)N1CCC(C(O)(c2ccccc2)c2ccccc2)CC1	3	-7	37	nt	2	-6	nt
Cc1coc2c1c(C)cc1oc(=O)c(CC(=O)NCCC(=O)O)c(C)c12	-10	7	-2	-2	-1	-7	nt
CCc1ccc(N2C(=O)C3C(C2=O)N2CCCN2C3c2ccccc2)cc1 (centres undefined)	-3	-3	64*	-1	2	-35	0%
Cc1ccc(C)c(S(=O)(=O)N2CCCOC2CNC(=O)C(=O)NCc2cccnc2)c1 (centres undefined)	-2	0	58*	-6	2	-17	2%
C[C@@H]1CN([C@H](C)CO)C(=O)c2cc(NS(=O)(=O)c3ccc(F)cc3)ccc2O[C@@H](C)CCCCO[C@@H]1CN(C)Cc1ccncc1	-10	-1	nt	0	nt	1	nt
CS(=O)(=O)Nc1ccc2c(c1)[C@H]1C[C@@H](CC(=O)NCC3CC3)O[C@@H](CO)[C@H]1O2	nt	-2	nt	23	nt	3	nt
O=S(=O)(O)c1cc(O)c2cc(Nc3ccccc3)ccc2c1	-1	3	105*	12	0	-23	6.4µM*
COc1cc(/C=C(\C#N)c2nc3ccc(C)cc3[nH]2)c([N+](=O)[O-])cc1OC	nt	nt	0	4	2	nt	nt
Cc1noc(C)c1S(=O)(=O)Nc1cccc2c1O[C@H](CN(C)Cc1ccc(C(=O)Nc3ccccc3N)cc1)[C@H](C)CN([C@@H](C)CO)C2=O	-4	2	nt	-1	nt	7	nt
N#Cc1ccccc1OCC(=O)OCC(=O)N1CCN(C(=O)c2ccco2)CC1	0	-2	57*	nt	4	-14	-3%
O=C(COC(=O)c1cc(S(=O)(=O)N2CCOCC2)ccc1F)c1ccc[nH]1	-3	nt	69*	5	3	nt	-4%
Cc1c(C)c2c(C)nn(-c3ccccc3)c2[nH]c1=O	nt	nt	-1	-1	1	nt	nt
COc1ccc(NC2CCCN(C(=O)c3ccccc3N3CCOCC3)C2)cc1OC (centres undefined)	nt	0	72*	-7	2	-9	1%
O=C(c1ccccc1F)N1CC(=O)N2[C@H](C1)[C@@H](c1ccc(-c3ccccc3)cc1)[C@@H]2CO	nt	1	nt	nt	nt	-4	nt
COc1ccc(CN2C[C@H](C)[C@H](OC)CN(C)C(=O)c3cc(NC(=O)c4nc5ccccc5s4)ccc3OC[C@@H]2C)cc1	5	5	nt	12	nt	40	nt
COc1cc(/C=C(\C#N)c2nc3ccc(C)cc3[nH]2)cc([N+](=O)[O-])c1O	-8	8	61*	nt	4	-21	-17%
